Only some compounds are listed: those with a hit (about 2.9% of all), similar ones and a draw of the others.
Wee1 degr inh: blocks degradation of human Wee1 kinase | HeLa Luc-Wee1K328M stability, luciferase luminescence; 100% = proteasome inhibitor MG132 effect | reporter increase, % at 5 µM | P30291 | 1.2% of 220,000 active | AID 1321;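 active = activation above the mean of all tested compounds plus 3 SD, set per screening run, cut at about 8.8% in these data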;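 also: cells exposed to compound for 20 h before luminescence read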
RanGTP-Imp inh: inhibitors of RanGTP-importin-beta interaction, primary screen, biochemical, FRET, CFP-Ran, YFP-importin-beta, homogeneous | cell-free CFP-Ran/YFP-importin-beta FRET ratio | AID 2216 | 1.1% of 300,000 active | inhibition, % (no concentration beside the values);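 active = more than half of the replicate wells show a fall in the fluorescence ratio signal beyond about 16%, limit read from the data, passing the limit was not always enough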
proKLK7 act: proKLK7 (human) activation, primary screen; P49862; purified proKLK7, EDANS-DABCYL substrate fluorescence; 100% is mature enzyme control, 0% vehicle; activation, % at 7 µM; 0.9% of 370,000 active; AID 652039;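 active = activation above the mean of all tested compounds plus 3 SD, computed per campaign excluding outliers beyond control limits, cut at about 13% in these data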
Runt-SMMHC FRET: blocks binding of human RUNX1 Runt domain to CBFb-SMMHC | Q01196+Q13951 | Cerulean-Runt/Venus-CBFb-SMMHC FRET ratio 530/480, 1 h | inhibition, % at 20 µM | 0.74% of 220,000 active;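 active = mean inhibition across duplicate retests at 20 µM reaching about 50%, limit read from the data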;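 also: inhibitors lower the FRET ratio by blocking Runt binding to CBFb-SMMHC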
Target sequence (Q01196 whole entry, looked up, the tested form may be a part): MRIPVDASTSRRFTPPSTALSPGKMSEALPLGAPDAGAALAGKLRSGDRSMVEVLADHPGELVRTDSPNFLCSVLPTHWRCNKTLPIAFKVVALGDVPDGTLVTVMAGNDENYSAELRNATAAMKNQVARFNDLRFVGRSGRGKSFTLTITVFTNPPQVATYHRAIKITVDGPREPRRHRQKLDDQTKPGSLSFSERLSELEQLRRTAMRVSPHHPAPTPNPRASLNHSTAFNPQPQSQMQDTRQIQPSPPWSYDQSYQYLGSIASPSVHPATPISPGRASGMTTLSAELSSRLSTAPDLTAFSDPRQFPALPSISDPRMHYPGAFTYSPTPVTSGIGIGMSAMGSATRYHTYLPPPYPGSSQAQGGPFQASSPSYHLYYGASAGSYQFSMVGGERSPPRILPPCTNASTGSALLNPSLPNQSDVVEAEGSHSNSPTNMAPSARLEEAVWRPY
Target sequence (Q13951 whole entry, looked up, the tested form may be a part): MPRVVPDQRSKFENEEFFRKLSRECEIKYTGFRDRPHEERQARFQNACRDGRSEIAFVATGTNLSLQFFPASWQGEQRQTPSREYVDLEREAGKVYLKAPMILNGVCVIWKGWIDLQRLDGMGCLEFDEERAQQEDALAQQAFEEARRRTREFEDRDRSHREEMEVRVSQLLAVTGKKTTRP
Runt-CBFb FRET: Runt domain-CBFb interaction inhibition. Q01196+Q13951. 0.46% of 220,000 active. AID 1496. Cerulean-Runt/Venus-CBFb FRET ratio 530/480, 1 h. inhibition, % at 20 µM;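 active = inhibition over about 50% at 20 µM in the single-dose screen, limit read from the data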
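Schedule: protein complex preformed 1 h, compound exposure 1 h, room temperature, dark; test system: Cerulean-labeled Runt domain protein; amount: 100 nM per protein; buffer or medium: Tris 50 mM pH 7.5, KCl, K2SO4, 0.01% BSA; read-out: loss of energy transfer signal; detection: FRET fluorescence; controls: 5 µM unlabeled CBFb as full-inhibition high control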
AI-2 QS mod: Vibrio harveyi AI-2 quorum sensing modulation. AID 2094. Vibrio harveyi JMH597 AI-2 luminescence/OD600 ratio, 9 h; stronger effect = lower value; strain lacks LuxN and CqsS sensors; 0 = neutral-control median. activity change, % at 7.5 µM. 0.4% of 300,000 active; in the data active = activity change below about -75%, passing the limit was not always enough;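 also: luminescence divided by OD600 gain over 9 h not by final OD600 alone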
KLK7 act conf: proKLK7 activation, confirmation. shares compounds with proKLK7 act. purified proKLK7, EDANS-DABCYL substrate fluorescence; scaled: vehicle 0, mature enzyme 100. activation, % at 7 µM. 68% of 3,200 active. AID 686949;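 active = activation, as change over the incubation, above the mean of all tested compounds plus 3 SD, cut at about 13% in these data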
EDANS-DABCYL int: fluorescence interference counter-screen for KLK7 activators | 80% of 3,200 active | EDANS-DABCYL substrate fluorescence interference, no enzyme, 4 h; solvent 0%, active enzyme control 100% | shares compounds with proKLK7 act | activation, % at 7 µM;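 active = activation above the all-compound mean plus 3 SD, ignoring values outside control-based bounds, cut at about 4.8% in these data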;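 also: value is the 4 h activation minus the activation read at time zero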
Of the large screens only hits and unclear results are named; the others gave an inactive call (follow-up assays come after a bar, where shown).

Cc1cc(C)c2cc(C#N)c(NCCCNC(=O)c3ccncc3)nc2c1	none (no result: Wee1 degr inh, RanGTP-Imp inh, Runt-SMMHC FRET, Runt-CBFb FRET, AI-2 QS mod)
COc1ccccc1NS(=O)(=O)c1cccc(C(=O)N/N=C/c2ccc(NC(C)=O)cc2)c1	proKLK7 act 235.1 | KLK7 act conf inactive | EDANS-DABCYL int inactive
Cc1cccc(OCC(=O)NNC(=O)Nc2cccc(Cl)c2)c1C	none
CN(C)S(=O)(=O)c1cccc(C(=O)Nc2ccccc2[N+](=O)[O-])c1	none
c1ccc(CC2CCN(c3nc4ccccc4n4nnnc34)CC2)cc1	none
COc1ccc(OC)c(/C=N/NC(=O)c2cnccn2)c1	proKLK7 act 26 | KLK7 act conf 36 | EDANS-DABCYL int 39
O=C(CN1CCC(n2nnc3cc(C(F)(F)F)ccc32)CC1)Nc1ccc2c(c1)CCC2	none
Cn1c(=O)c2c(C(=O)O)cc(-c3ccccc3)nc2n(Cc2ccccc2)c1=O	proKLK7 act 37.5 (no result: Wee1 degr inh, Runt-SMMHC FRET, Runt-CBFb FRET) | KLK7 act conf 58.8 | EDANS-DABCYL int 65.3
COc1cc(C(=O)NNC(=O)Nc2ccc([N+](=O)[O-])cc2)cc(OC)c1OC	none
COc1cc(C2C(C#N)=C(N)Oc3cc(C)oc(=O)c32)cc2c1OCO2 (configuration not stated)	none
Cc1nc(Cl)c2c(n1)NC1=C(O2)C(=O)CCC1	proKLK7 act 22, Runt-SMMHC FRET 73 | KLK7 act conf 18 | EDANS-DABCYL int 22
COc1ccc([C@@H]2[C@@H]3C(=O)N(C(C)(C)C)C(=O)[C@@H]3[C@]3(Cc4ccccc4)C(=O)N(c4ccc(Br)cc4)C(=O)N23)cc1	none (no result: Wee1 degr inh, proKLK7 act, Runt-SMMHC FRET, Runt-CBFb FRET)
O=C(O)Cn1c(SCCOc2ccccc2)nc2ccccc21	none (no result: AI-2 QS mod)
CCC(=O)OCc1cc(=O)oc2ccc3ccccc3c12	proKLK7 act 22.5 (no result: Wee1 degr inh, Runt-SMMHC FRET, Runt-CBFb FRET) | KLK7 act conf inactive | EDANS-DABCYL int inactive
N#Cc1cc([N+](=O)[O-])cnc1N(CCO)CCO	none
Clc1ccc(-c2cc(CSc3ccccc3)on2)cc1	none
CC1CCCC(C)N1S(=O)(=O)c1ccc(NC(=O)CCn2cnc3ccccc3c2=O)cc1 (configuration not stated)	none
O=C(COC(=O)c1ccccc1SCC(=O)NC1CCS(=O)(=O)C1)NC1CCS(=O)(=O)C1 (configuration not stated)	proKLK7 act 14.1 | KLK7 act conf 19.0 | EDANS-DABCYL int 19.0
O=c1cccc2n1Cc1cc3ccccc3nc1-2	proKLK7 act 47 | KLK7 act conf 60 | EDANS-DABCYL int 69
Cc1c(O)ccc2c(CC(=O)N[C@@H](Cc3ccccc3)C(=O)O)cc(=O)oc12	RanGTP-Imp inh 68, proKLK7 act 36 (no result: Wee1 degr inh, Runt-SMMHC FRET, Runt-CBFb FRET) | KLK7 act conf 65 | EDANS-DABCYL int 61
O=C1CCC(C(=O)OCc2cc(=O)oc3ccc4ccccc4c23)=NN1	proKLK7 act 144.8 | KLK7 act conf 357.3 | EDANS-DABCYL int 370.8
Cc1cccc(NC(=O)C2CC(=O)NC(Nc3nc4ccccc4s3)=N2)c1 (configuration not stated)	none
COc1c2c(cc3ccc(=O)oc13)CCO2	proKLK7 act 20.2 (no result: Wee1 degr inh, Runt-SMMHC FRET, Runt-CBFb FRET) | KLK7 act conf 27.9 | EDANS-DABCYL int 28.8
CCc1ccc(OCC(=O)Nc2nnc(C3CCCC3)s2)cc1	none (no result: Wee1 degr inh, Runt-SMMHC FRET, Runt-CBFb FRET)
CCOC(=O)CSc1nnc(-c2ccc(OC)cc2OC)o1	none
Cc1ccccc1-c1nc(CS(=O)(=O)CC(=O)N2CCOCC2)c(C)o1	none (no result: Wee1 degr inh, Runt-SMMHC FRET, Runt-CBFb FRET)
Cc1c(O)ccc2c(CN3CCN(Cc4ccccc4)CC3)cc(=O)oc12	RanGTP-Imp inh 54, proKLK7 act 46 (no result: Wee1 degr inh, Runt-SMMHC FRET, Runt-CBFb FRET) | KLK7 act conf 78 | EDANS-DABCYL int 75
